# Test results reported in ChEMBL document CHEMBL3861985, “Discovery of N-(1-(3-(4-phenoxyphenyl)-1,2,4-oxadiazol-5-yl)ethyl)acetamides as novel acetyl-CoA carboxylase 2 (ACC2) inhibitors with peroxisome proliferator-activated receptor α/δ (PPARα/δ) dual agonistic activity” (Bioorg Med Chem, 2016).
# What was measured:
# Acetyl-CoA carboxylase 2 [1] = biological target: T1, Acetyl-CoA carboxylase 2 (Homo sapiens, UniProt O00763); assay: Inhibition of full length recombinant C-terminal His-tagged human ACC2 expressed in baculovirus infected sf9 cells at 30 uM using acetyl-CoA as substrate after 90 mins by ATP consumption assay relative to N-(4-(4-(4-isopropoxyphenoxy)phenyl)but-3-yn-2-yl)acetamide
# How it was run: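 ATP-consumption assay with His-tagged human ACC2 (50 ng/well), 0.5 mM acetyl-CoA, 0.5 μM ATP and bicarbonate/citrate/Mg2+ in HEPES pH 7.5, run 90 min at 37 °C. Residual ATP was measured. Inhibition at 30 μM is expressed as a percentage of the maximum inhibition reached by the reference ACC inhibitor (set to 100%).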
# Target sequence in this assay (O00763 whole entry, looked up): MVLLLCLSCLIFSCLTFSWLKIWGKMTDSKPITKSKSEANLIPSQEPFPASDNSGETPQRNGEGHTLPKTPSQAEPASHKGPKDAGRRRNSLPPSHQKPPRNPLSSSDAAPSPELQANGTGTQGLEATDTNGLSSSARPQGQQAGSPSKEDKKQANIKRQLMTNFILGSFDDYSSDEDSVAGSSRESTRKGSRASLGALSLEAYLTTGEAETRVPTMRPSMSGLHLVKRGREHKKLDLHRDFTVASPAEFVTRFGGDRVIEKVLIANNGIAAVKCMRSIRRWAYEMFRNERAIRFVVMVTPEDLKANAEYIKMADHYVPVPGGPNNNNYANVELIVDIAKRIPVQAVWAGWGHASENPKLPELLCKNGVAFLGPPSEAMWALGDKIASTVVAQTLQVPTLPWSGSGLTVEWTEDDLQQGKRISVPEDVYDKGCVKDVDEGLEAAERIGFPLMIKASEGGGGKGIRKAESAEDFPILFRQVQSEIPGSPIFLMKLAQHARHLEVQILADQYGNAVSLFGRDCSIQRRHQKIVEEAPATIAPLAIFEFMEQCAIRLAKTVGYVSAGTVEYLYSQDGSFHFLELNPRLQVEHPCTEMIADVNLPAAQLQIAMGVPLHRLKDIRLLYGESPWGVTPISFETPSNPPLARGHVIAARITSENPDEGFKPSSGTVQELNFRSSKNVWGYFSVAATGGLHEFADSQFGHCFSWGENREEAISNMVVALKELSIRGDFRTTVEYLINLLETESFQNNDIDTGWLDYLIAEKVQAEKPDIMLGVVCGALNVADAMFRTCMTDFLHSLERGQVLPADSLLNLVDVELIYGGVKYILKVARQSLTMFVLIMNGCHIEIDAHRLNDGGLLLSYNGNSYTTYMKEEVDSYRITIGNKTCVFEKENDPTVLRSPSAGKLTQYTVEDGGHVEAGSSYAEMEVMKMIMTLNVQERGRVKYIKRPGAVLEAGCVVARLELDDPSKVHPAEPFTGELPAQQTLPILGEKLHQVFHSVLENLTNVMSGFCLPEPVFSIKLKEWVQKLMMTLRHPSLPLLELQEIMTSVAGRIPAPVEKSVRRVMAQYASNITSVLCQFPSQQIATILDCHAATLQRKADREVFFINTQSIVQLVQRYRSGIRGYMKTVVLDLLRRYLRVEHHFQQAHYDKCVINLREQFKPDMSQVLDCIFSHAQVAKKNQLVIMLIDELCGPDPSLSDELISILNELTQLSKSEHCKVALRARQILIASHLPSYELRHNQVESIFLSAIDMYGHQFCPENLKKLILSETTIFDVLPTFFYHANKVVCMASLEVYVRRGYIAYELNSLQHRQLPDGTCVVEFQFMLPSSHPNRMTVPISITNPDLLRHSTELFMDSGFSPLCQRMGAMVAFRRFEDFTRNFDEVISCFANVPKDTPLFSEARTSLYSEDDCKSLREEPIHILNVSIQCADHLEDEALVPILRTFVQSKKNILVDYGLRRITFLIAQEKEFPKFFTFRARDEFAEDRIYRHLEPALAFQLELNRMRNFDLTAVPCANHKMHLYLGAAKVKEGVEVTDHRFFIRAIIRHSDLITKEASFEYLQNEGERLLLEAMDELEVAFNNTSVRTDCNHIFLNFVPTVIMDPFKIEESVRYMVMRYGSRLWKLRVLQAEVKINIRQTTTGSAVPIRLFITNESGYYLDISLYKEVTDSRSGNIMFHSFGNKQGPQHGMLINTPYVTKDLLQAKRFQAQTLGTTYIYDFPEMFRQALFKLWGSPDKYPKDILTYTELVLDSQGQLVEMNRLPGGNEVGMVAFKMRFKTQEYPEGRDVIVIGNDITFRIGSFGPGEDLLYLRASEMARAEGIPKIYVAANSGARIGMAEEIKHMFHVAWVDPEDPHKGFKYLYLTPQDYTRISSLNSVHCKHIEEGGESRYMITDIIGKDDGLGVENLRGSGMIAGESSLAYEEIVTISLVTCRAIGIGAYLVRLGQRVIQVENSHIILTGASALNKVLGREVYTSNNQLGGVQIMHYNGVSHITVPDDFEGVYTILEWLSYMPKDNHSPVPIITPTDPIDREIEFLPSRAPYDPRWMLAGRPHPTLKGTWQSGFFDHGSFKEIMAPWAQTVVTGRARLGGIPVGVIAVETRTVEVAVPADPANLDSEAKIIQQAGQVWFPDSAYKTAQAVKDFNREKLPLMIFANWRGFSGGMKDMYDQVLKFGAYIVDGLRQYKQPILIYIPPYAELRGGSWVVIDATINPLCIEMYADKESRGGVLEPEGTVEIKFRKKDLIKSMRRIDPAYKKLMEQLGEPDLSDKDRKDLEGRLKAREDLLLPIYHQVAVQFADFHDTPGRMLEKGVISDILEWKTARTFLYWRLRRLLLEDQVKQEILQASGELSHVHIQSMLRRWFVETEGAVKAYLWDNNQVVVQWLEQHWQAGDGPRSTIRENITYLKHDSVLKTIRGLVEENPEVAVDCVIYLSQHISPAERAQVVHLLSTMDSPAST
# [2] = biological target: T2, Peroxisome proliferator-activated receptor alpha (Homo sapiens, UniProt Q07869); assay: Agonist activity at GAL4-tagged human PPARalpha ligand binding domain chimeric receptor expressed in HEK293 cells after 24 hrs by luciferase reporter gene assay; assay type: cell-based
# T2 sequence (Q07869 whole entry): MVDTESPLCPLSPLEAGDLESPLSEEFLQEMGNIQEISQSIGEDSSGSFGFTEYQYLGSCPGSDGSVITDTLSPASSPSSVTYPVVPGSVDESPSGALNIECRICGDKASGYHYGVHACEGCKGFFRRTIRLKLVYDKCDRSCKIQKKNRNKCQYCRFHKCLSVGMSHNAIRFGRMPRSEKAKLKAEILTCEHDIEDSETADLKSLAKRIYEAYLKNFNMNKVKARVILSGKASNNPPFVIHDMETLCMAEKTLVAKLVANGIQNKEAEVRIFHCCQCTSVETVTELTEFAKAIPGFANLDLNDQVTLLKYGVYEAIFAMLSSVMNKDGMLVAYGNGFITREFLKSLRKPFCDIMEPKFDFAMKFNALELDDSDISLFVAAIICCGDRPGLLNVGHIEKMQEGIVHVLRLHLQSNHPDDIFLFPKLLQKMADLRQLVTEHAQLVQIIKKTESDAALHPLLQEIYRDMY
# How it was run: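 HEK293 cells seeded at 20% confluence the day before. They were co-transfected by calcium phosphate with a CMX-GAL4N-hPPARα, γ or δ LBD plasmid (30 ng), TK-MH100x4-Luc reporter (100 ng) and CMX-β-galactosidase (10 ng). After 24 h, compound was added for 24 h (final 0.5% DMSO). Luciferase was read and normalized to β-galactosidase (2-nitrophenyl-β-D-galactopyranoside, A405). Triplicates; EC50 taken from dose–response curves.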
# [3] = biological target: T3, Peroxisome proliferator-activated receptor delta (Homo sapiens, UniProt Q03181); assay: Agonist activity at GAL4-tagged human PPARdelta ligand binding domain chimeric receptor expressed in HEK293 cells after 24 hrs by luciferase reporter gene assay; assay type: cell-based
# T3 sequence (Q03181 whole entry): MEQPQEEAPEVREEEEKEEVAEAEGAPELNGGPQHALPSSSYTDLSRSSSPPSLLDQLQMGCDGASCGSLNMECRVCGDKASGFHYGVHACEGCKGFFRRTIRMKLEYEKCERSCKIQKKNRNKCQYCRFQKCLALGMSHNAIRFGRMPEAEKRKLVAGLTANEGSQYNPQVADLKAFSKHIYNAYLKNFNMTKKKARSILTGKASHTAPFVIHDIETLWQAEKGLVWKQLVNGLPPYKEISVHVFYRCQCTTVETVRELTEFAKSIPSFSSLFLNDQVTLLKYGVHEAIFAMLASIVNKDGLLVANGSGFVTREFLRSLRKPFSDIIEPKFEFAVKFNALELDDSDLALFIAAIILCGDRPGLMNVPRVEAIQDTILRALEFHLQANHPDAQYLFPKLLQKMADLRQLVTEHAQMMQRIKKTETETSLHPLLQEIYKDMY
# Acetyl-CoA carboxylase 2 [4] = biological target: T1, Acetyl-CoA carboxylase 2; assay: Inhibition of full length recombinant C-terminal His-tagged human ACC2 expressed in baculovirus infected sf9 cells using acetyl-CoA as substrate after 90 mins by ATP consumption assay
# How it was run: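 Recombinant C-terminal His-tagged human ACC2 (50 ng/well) was run in 30 mM HEPES pH 7.5 with 18 mM NaHCO3, 1.0 mg/mL BSA, 0.5 μM ATP, 1 mM DTT, 4 mM MgCl2, 2 mM sodium citrate, 0.5 mM acetyl-CoA and 1% DMSO. Inhibitor ranged 0–100 μM. Enzyme addition started the reaction, then 90 min at 37 °C. Residual ATP was read by luminescence. Triplicates; IC50 from dose–response curves.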
# Target sequence in this assay (O00763 whole entry): as the sequence (O00763 whole entry, looked up) above
# [5] = biological target: T4, Peroxisome proliferator-activated receptor alpha (Homo sapiens) (UniProt Q07869); assay: Agonist activity at GAL4-tagged human PPARalpha ligand binding domain chimeric receptor expressed in HEK293 cells after 24 hrs by luciferase reporter gene assay relative to GW7647; assay type: cell-based
# T4 sequence (whole entry): T2 sequence (Q07869 whole entry)
# [6] = biological target: T5, Peroxisome proliferator-activated receptor delta (Homo sapiens) (UniProt Q03181); assay: Agonist activity at GAL4-tagged human PPARdelta ligand binding domain chimeric receptor expressed in HEK293 cells after 24 hrs by luciferase reporter gene assay relative to GW501516; assay type: cell-based
# T5 sequence (whole entry): T3 sequence (Q03181 whole entry)
Compound,Imax (Acetyl-CoA carboxylase 2 [1]),EC50 [2],EC50 [3],IC50 (Acetyl-CoA carboxylase 2 [4]),Emax [5],Emax [6]
CCOc1ccc(Oc2ccc(-c3noc(C(C)NC(C)=O)n3)cc2)cc1 (configuration not stated),35%,330 nM,370 nM,420 nM,,
CC(=O)NC(C)C#Cc1ccc(Oc2ccc(OC(C)C)cc2)cc1 (configuration not stated),,,,11 nM,,
CCCCCCOc1ccc(Oc2ccc(-c3noc(C(C)NC(C)=O)n3)cc2)cc1 (configuration not stated),93%,,,260 nM,,
CC(=O)N[C@@H](C)c1nc(-c2ccc(Oc3ccccc3)cc2)no1,65%,150 nM,290 nM,220 nM,,
CCCOc1ccc(Oc2ccc(-c3noc(C(C)NC(C)=O)n3)cc2)cc1 (configuration not stated),88%,,,610 nM,,
CC(=O)NC(C)c1nc(-c2ccc(Oc3ccc(OC(C)C)cc3)cc2)no1 (configuration not stated),74%,,,100 nM,,

# The next lines start with the values.
Imax (Acetyl-CoA carboxylase 2 [1]),EC50 [2],EC50 [3],IC50 (Acetyl-CoA carboxylase 2 [4]),Emax [5],Emax [6],Compound
17%,210 nM,390 nM,,,,COc1ccc(Oc2ccc(-c3noc(C(C)NC(C)=O)n3)cc2)cc1 (configuration not stated)
24%,1000 nM,1000 nM,,13 to 33%,2 to 9%,CC(=O)NC(C)c1nc(-c2ccc(Oc3ccc(O)cc3)cc2)no1 (configuration not stated)
45%,320 nM,320 nM,290 nM,,,CC(=O)NC(C)c1nc(-c2ccc(Oc3ccccc3)cc2)no1 (racemic)
3%,,,,,,CC(=O)NCc1nc(-c2ccc(Oc3ccc(O)cc3)cc2)no1
37%,,,,,,CC(=O)N[C@H](C)c1nc(-c2ccc(Oc3ccccc3)cc2)no1
76%,,,48 nM,,,CC(=O)NC(C)c1nc(-c2ccc(Oc3ccc(Oc4ccccc4)cc3)cc2)no1 (racemic)
86%,,,16 nM,,,CC(=O)N[C@@H](C)c1nc(-c2ccc(Oc3ccc(Oc4ccccc4)cc3)cc2)no1
83%,,,1100 nM,,,CC(=O)NCc1nc(-c2ccc(Oc3ccc(OC(C)C)cc3)cc2)no1
67%,,,7500 nM,,,CC(=O)N[C@H](C)c1nc(-c2ccc(Oc3ccc(Oc4ccccc4)cc3)cc2)no1
